Screening results from PubChem.
MrgX1 PAM: human MrgX1 positive allosteric modulation, primary screen; B-score at 10 µM; MrgX1-HEK293, Fluo-4 calcium flux, FDSS; active compounds read high; actives 0.63% (n = 310,000);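 active = plate-corrected calcium response at least 3 library SD above typical, normal starting fluorescence, not activating the receptor alone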;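 note: compound read alongside a low EC10 to EC30 dose of BAM8-22 agonist; peak minus trough fluorescence over baseline measured at the second addition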
Target sequence (Q96LB2 whole entry, looked up): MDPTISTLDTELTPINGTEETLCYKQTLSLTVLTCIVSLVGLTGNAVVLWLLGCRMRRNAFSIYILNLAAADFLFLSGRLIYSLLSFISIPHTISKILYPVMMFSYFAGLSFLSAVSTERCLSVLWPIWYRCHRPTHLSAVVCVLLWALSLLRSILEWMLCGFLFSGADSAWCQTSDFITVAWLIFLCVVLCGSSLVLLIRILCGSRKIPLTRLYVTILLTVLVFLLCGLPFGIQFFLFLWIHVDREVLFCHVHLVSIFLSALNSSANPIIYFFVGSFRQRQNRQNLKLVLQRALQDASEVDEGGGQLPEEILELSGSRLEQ
MrgX1 agonist: human MrgX1 receptor agonism, primary screen; AID 588627; B-score at 10 µM; actives 0.44% (n = 310,000); MrgX1-HEK293 cells, Fluo-4 calcium fluorescence, agonist mode; active compounds read high; Q96LB2;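 active = calcium response B-score plate-corrected fluorescence ratio at least 3 library SD, with starting fluorescence B-score inside 5 SD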
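times = overnight plating, then 30 min 37 °C plus 30 min room-temperature dye loading | assay system = stable human MrgX1 HEK293 cell line | input = fifteen thousand cells per well | signal = kinetic calcium dye fluorescence, Fluo-4 NW | dosing = compound delivered in addition one of three | read-out = B-scored fluorescence response ratio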
RGS4 block: human RGS4 inhibition | P49798 | HEK293 M3R/RGS4 inducible, Fluo-4 calcium flux; active compounds read high; triggered by carbachol at its EC20 | B-score at 10 µM | actives 0.45% (n = 310,000) | AID 463165;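 active = B-score, a plate-corrected calcium signal, over three deviations above library mean, with baseline fluorescence within five deviations of library mean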;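 note: RGS4 expression induced by doxycycline in cells with stable M3 receptor; B-score is computed from the integrated fluorescence ratio over baseline after carbachol; higher B-score means a larger calcium signal and so more RGS4 inhibition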
Target sequence (P49798 whole entry, looked up): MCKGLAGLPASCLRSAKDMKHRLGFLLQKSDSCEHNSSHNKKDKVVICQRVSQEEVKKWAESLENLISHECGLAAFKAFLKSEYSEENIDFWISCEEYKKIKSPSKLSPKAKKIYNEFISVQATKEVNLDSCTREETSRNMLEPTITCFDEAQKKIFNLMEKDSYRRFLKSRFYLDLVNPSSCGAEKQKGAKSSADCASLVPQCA
RGS4 pot: RGS4 potentiation or activation; actives 0.92% (n = 310,000); HEK293 M3R/inducible RGS4, carbachol calcium flux Fluo4; active compounds read low; B-score at 10 µM;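 active = B-score of the integrated calcium signal more than 4 SD below the library mean, with starting fluorescence not abnormally high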;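 note: negative B-score means reduced calcium response which marks RGS4 activation or potentiation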
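Assay system: HEK293 FlpIn-TREx cells, stable M3R, doxycycline-inducible RGS4 / Probe or stimulus: carbachol, ECmax concentration / Times: overnight RGS4 induction, 30 min dye load 37 °C, 20 min compound RT / Signal: kinetic calcium fluorescence imaging with Fluo4-AM dye, 2 µM / Measure: Agonist-evoked peak-minus-minimum fluorescence over baseline, integrated ratio, B score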
MrgX1 antag: blocks BAM8-22 activation of human MrgX1 receptor; MRGX1-HEK293 calcium flux, Fluo-4, BAM8-22 antagonism; active compounds read low; B-score at 10 µM; actives 1.3% (n = 310,000); AID 588676;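 active = calcium-response B-score plate-corrected more than 3 library SD below zero, starting fluorescence within 5 deviations, no agonist response on first addition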;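 note: peak minus trough fluorescence over baseline after final BAM8-22 challenge near maximal dose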
RGS4 activ val: confirmation of RGS4 activators | HEK293 M3R/RGS4 inducible, carbachol calcium flux Fluo4 | AID 602282 | shares compounds with RGS4 pot | inhibition, % at 10 µM | actives 89% (n = 1,100);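 active = inhibition above 3 SD of the buffer control wells, cut at about 41% in these data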;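 note: signal is the integrated peak-minus-minimum Fluo4 fluorescence over baseline ratio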
RGS4 act ctr: RGS4 activator counter-screen hit in non-induced cells; HEK293 M3R non-induced RGS4, Fluo4 calcium flux; after carbachol challenge at its EC90; shares compounds with RGS4 pot; actives 82% (n = 1,100); inhibition, % at 10 µM;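 active = inhibition exceeding 3 SD of buffer-only control wells, cut at about 26% in these data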;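 note: percent drop in integrated peak-minus-baseline over baseline Fluo4 ratio after carbachol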
A number is an active result; – = inactive; · = no result shown. Hits are enriched below; roughly 3.5% of the tested compounds scored in any of these assays.

SMILES	MrgX1 PAM	MrgX1 agonist	RGS4 block	RGS4 pot	MrgX1 antag	RGS4 activ val	RGS4 act ctr
Cc1nn(C(C)C)c(C)c1CN1CCCC(C(=O)c2cccc(OC(C)C)c2)C1 (configuration not stated)	–	–	–	-8.39	–	70.5	83.8
CN(C)c1ccc(CNC(=O)C2CCC(CNc3c(N4CCCCC4)c(=O)c3=O)CC2)cc1 (configuration not stated)	–	–	–	–	–	·	·
CCOC(=O)c1cc2sccc2n1CCCN1C(=O)c2ccccc2C1=O	–	–	–	-7.9	–	73	84
COC(=O)c1ccc(C2SCC(=O)N2Cc2ccccc2)cc1 (configuration not stated)	–	–	–	–	–	·	·
O=C(Nc1ccc(Cl)c(S(=O)(=O)N2CCOCC2)c1)c1ccc(OCC2CCCO2)cc1 (configuration not stated)	–	–	–	-11	-11	94	79
Cc1ccccc1CNC(=O)C1CCCN(c2cnccn2)C1 (configuration not stated)	–	–	–	–	–	·	·
COc1ccccc1C(=O)NC(=O)COC(=O)CNC(=O)c1ccccc1	–	–	–	–	–	·	·
O=C1CCC(c2ccccc2)(C2CCN(Cc3ccccc3)CC2)C(=O)N1 (configuration not stated)	–	–	–	-7.8	–	94	94
CCN1CCN(CCn2c(=S)[nH]c3ccccc3c2=O)CC1	–	–	–	-7.8	–	85	59
COc1ccc(NC(=O)C(Cc2ccccc2)n2cccc2)c(OC)c1 (configuration not stated)	–	–	–	–	–	·	·
c1ccc(-c2nc(N3CCCCCC3)nc(-n3ccnc3)n2)cc1	–	–	–	-8.7	–	92	61
CCOC(=O)COc1nc2c(c(-c3ccco3)c1C#N)CCc1ccccc1-2	–	–	–	-7.8	–	82	37
OCC1(Cc2ccccc2)CCN(Cc2ccc(-c3ccco3)cc2)CC1	–	–	–	-10	–	90	52
CCC(C)(C)n1nnnc1C(c1ccc(C)cc1)N1CCC(C)CC1 (configuration not stated)	–	–	–	–	–	·	·
CCCCNc1c2c3c(cccc3n(C)c1=O)C(=O)c1ccccc1-2	–	–	–	-11.6	–	100.0	96.8
COc1ccc(Nc2cc(C)nc(N3CCN(C(=O)c4ccc5c(c4)OCO5)CC3)n2)cc1	–	–	–	–	–	·	·
Cc1cc(C)c(OCC(=O)Nc2cccc(NC(=O)c3ccco3)c2)c(Br)c1	–	–	–	-7.8	–	90	52
O=C(CN1CCCC1)N1c2ccccc2Sc2ccccc21	–	–	–	-9.5	–	92	69
COc1ccccc1N(C(=O)CCl)c1cn(C(C)=O)c2ccccc12	–	–	–	-8.8	–	–	–
CCN(CC)CC(=O)N1c2ccccc2Sc2ccccc21	–	–	–	-8.5	–	93	81
Cc1ccc(S(=O)(=O)N(C)c2ccc(OCC(=O)N3CCCCC3)cc2)cc1	–	–	–	–	–	·	·
Cc1cc(C)n2nc(C(=O)Nc3nccs3)nc2n1	–	–	–	–	–	·	·
Cc1ccc(-n2cc(C(=O)O)c(=O)cc2C)c(C)c1	–	–	–	–	–	·	·
CCn1c(=O)c2sccc2n(CC(=O)NC2CCCCC2)c1=O	–	–	–	–	–	·	·
Nc1c(Cl)cc(-c2cn(CCC(=O)O)c(-c3ccc(Cl)nc3)n2)cc1Cl	–	–	·	·	–	·	·
SMILES	MrgX1 PAM	MrgX1 agonist	RGS4 block	RGS4 pot	MrgX1 antag	RGS4 activ val	RGS4 act ctr
COc1cc(/C=C(\C#N)C(=O)Nc2cccc(C(=O)O)c2)ccc1OCc1ccc(F)cc1	–	–	–	–	–	·	·
CN(C)S(=O)(=O)c1ccc(C(=O)NCc2nnc(SCC(=O)c3ccccc3)o2)cc1	–	–	–	–	–	·	·
COC(=O)C(Cc1ccccc1)NC(=O)CNC(=O)c1ccc(Br)cc1 (configuration not stated)	–	–	–	–	–	·	·
Cc1ccc(S(=O)(=O)Nc2ccsc2C#N)cc1	–	–	–	–	–	·	·
CCOC(=O)c1ccc(NC(=S)N2CCSC2c2ccc(Br)cc2)cc1 (configuration not stated)	–	–	–	-8.1	–	92	91
COc1ccc(C(=O)Nc2cc(=O)[nH]c3ncnn23)cc1	–	–	–	–	–	·	·
Cc1ccc(CN2CCN(C(=O)CCC(=O)Nc3nnc(C(C)C)s3)CC2)c(C)c1	–	–	–	–	–	·	·
COCCOC(=O)c1c(C)oc2ccc(OC(=O)c3ccc4c(c3)OCO4)cc12	–	–	–	-8.4	–	90	59
CC1(C)CC(=O)C=C(NCc2cccc(C(F)(F)F)c2)C1	–	–	–	-8.7	–	–	–
COc1ccc(CN2CCCC(C(=O)c3ccc4c(c3)OCO4)C2)c(F)c1 (configuration not stated)	–	–	–	-8.33	–	91.0	80.8
Cc1ccc(NC(=O)c2cc(-c3cccs3)nc3ccccc23)nc1	–	–	–	-7.9	–	78	–
CC(=O)CS(=O)(=O)c1ccc(Oc2ccc(S(=O)(=O)CC(C)=O)cc2)cc1	–	–	–	–	–	·	·
CCCOc1ccccc1NC(=O)c1ccc([N+](=O)[O-])cc1	–	–	–	–	–	·	·
O=C(NCCSCc1ccccc1)c1ccc(C2SCC(=O)N2Cc2ccccc2)cc1 (configuration not stated)	–	–	–	-11	–	88	42
COC(=O)c1ccc(N(CC(=O)NC2CCCC2)C(=O)c2ccc(C)s2)cc1	–	–	–	-8.94	–	–	–
COc1ccc(Nc2cc(C)nc(N)n2)cc1	–	–	–	–	–	·	·
CC(=O)c1cccc(CN2CCCC(C(=O)c3ccc4c(c3)OCO4)C2)c1 (configuration not stated)	–	–	–	-8.3	–	74.0	26.3
